One molecule from ChEMBL document CHEMBL4431376, “CZ415, a Highly Selective mTOR Inhibitor Showing in Vivo Efficacy in a Collagen Induced Arthritis Model” (ACS Med Chem Lett, 2016) can be followed below.

The nature of series [1]: Intrinsic clearance in pooled cryopreserved human hepatocytes at 1 uM incubated up to 90 mins by LC-MS/MS analysis. The following applies: 1.5 h. The format is ADME, cell-based, Hepatocyte. The method, boiled down: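 Metabolic stability was assessed in liver microsomes (rat, dog, human) and hepatocytes (dog, human). Intrinsic clearance was calculated as μL/min/g liver.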

A short description of series [2]: Protein binding in rat plasma. The format is ADME, cell-free. The following applies: read-out: PPB (converted). An outline of the steps: (§1)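 Plasma protein binding was determined in rat, mouse and human plasma, expressed as % bound.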
Series [3] in a line: Protein binding in mouse plasma. The format is ADME, cell-free. The following applies: read-out: PPB (converted). The method, boiled down:
as §1

A short description of series [4]: Protein binding in human plasma. It counts as ADME, cell-free. The following applies: read-out: PPB (converted). The method, boiled down: as §1
Series [5] can be described thus: Plasma clearance in Sprague-Dawley rat at 1 mg/kg, iv as bolus dose or 3 mg/kg, po administered through gavage measured up to 8 hrs by LC-MS/MS analysis. The format is ADME, organism-based. The method, boiled down: (§2)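 Rats (n = 3 per route) given a 1 mg/kg intravenous bolus or 3 mg/kg as an oral solution. Vehicle was 5% DMSO/95% (10% Kleptose). Plasma concentration was followed over time to derive PK parameters and oral bioavailability. Clearance was also expressed relative to liver blood flow.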

Series [6] in a line: Blood clearance in Sprague-Dawley rat at 1 mg/kg, iv as bolus dose or 3 mg/kg, po administered through gavage measured up to 8 hrs by LC-MS/MS analysis. It counts as ADME, organism-based. The following applies: whole blood. An outline of the steps: as §2
Series [7] can be described thus: Plasma clearance in Sprague-Dawley rat at 1 mg/kg, iv as bolus dose or 3 mg/kg, po administered through gavage measured up to 8 hrs by LC-MS/MS analysis relative to liver blood flow. The format is ADME, organism-based. The following applies: in vivo. An outline of the steps:
as §2

A short description of series [8]: Volume of distribution at steady state in Sprague-Dawley rat at 1 mg/kg, iv as bolus dose or 3 mg/kg, po administered through gavage measured up to 8 hrs by LC-MS/MS analysis. It counts as ADME, organism-based. The following applies: in vivo, read-out: Vdss. An outline of the steps: as §2
Series [9] is described as follows: Cmax in Sprague-Dawley rat at 1 mg/kg, iv as bolus dose by LC-MS/MS analysis. The format is ADME, organism-based. Also noted: dose 1 mg/kg, route intravenous. The following applies: in vivo. An outline of the steps: as §2
The nature of series [10]: Cmax in Sprague-Dawley rat at 3 mg/kg, po administered through gavage by LC-MS/MS analysis. The format is ADME, organism-based. More on the design: dose 3 mg/kg, route oral. The following applies: in vivo. An outline of the steps:
as §2

Series [11] is described as follows: Mean residence time in Sprague-Dawley rat at 1 mg/kg, iv as bolus dose or 3 mg/kg, po administered through gavage by LC-MS/MS analysis. It counts as ADME, organism-based. The following applies: in vivo. An outline of the steps: as §2
Series [12] can be described thus: AUC (0 to infinity) in Sprague-Dawley rat at 1 mg/kg, iv as bolus dose by LC-MS/MS analysis. It counts as ADME, organism-based. More on the design: dose 1 mg/kg, route intravenous, time infinity. The following applies: in vivo. The method, boiled down:
as §2

Series [13] in a line: AUC (0 to infinity) in Sprague-Dawley rat at 3 mg/kg, po administered through gavage by LC-MS/MS analysis. The format is ADME, organism-based. More on the design: dose 3 mg/kg, route oral, time infinity. The following applies: in vivo. An outline of the steps: as §2
The nature of series [14]: Oral bioavailability in Sprague-Dawley rat at 3 mg/kg administered through gavage measured up to 8 hrs by LC-MS/MS analysis. The format is ADME, organism-based. The following applies: in vivo. An outline of the steps:
as §2

The nature of series [15]: Tmax in Sprague-Dawley rat at 3 mg/kg, po administered through gavage by LC-MS/MS analysis. The format is ADME, organism-based. The following applies: in vivo. An outline of the steps:
as §2

Series [16] has as its system Mus musculus. The experiment in a line: Anti-inflammatory activity in DBA/1 OlaHsd mouse immunized with bovine type2 collagen in Freund's complete adjuvant assessed as reduction in AUC of clinical arthritis score at 10 mg/kg, po bid administered starting on day 22 post immunization until day 33 post immunization relative to control. It counts as functional. Also noted: scale not given: the % may be the effect or the level left. The following applies: in the assay text read “until day 34 post immunization” for “until day 33 post immunization”. The method, boiled down:
(§3)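 Semiestablished CIA design. Mice received bovine type II collagen at day 0 with a boost at day 21. Dosing at 10 mg/kg PO bid ran from day 22 to day 34, in 5% DMSO/95% (10% kleptose), n = 10 per group; normal controls n = 4. Paws were scored daily for erythema and swelling (0–5), summarized as AUC. Body weight was tracked over time.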

Series [17] in a line: AUC in DBA/1 OlaHsd mouse immunized with bovine type2 collagen in Freund's complete adjuvant at 10 mg/kg, po bid administered starting on day 22 post immunization measured on day 31 post immunization. The format is ADME, organism-based. The following applies: in vivo. The method, boiled down: (§4)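 Blood drug levels were measured on study day 31 in CIA mice dosed at 10 mg/kg PO bid (n = 10), with vehicle 5% DMSO/95% (10% kleptose). AUC and Cmax were derived from these levels. Time above EC50 was judged against the human whole-blood IFNγ assay EC50 and the anti-CD3 mouse PK/PD EC50.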

Series [18] is described as follows: Cmax in DBA/1 OlaHsd mouse immunized with bovine type2 collagen in Freund's complete adjuvant at 10 mg/kg, po bid administered starting on day 22 post immunization measured on day 31 post immunization. It counts as ADME, organism-based. Also noted: dose 10 mg/kg, route oral. The following applies: in vivo. The method, boiled down:
as §4

In series [19] the test system is Mus musculus. The experiment in a line: Time duration for free plasma concentration stays above invivo EC50 in DBA/1 OlaHsd mouse immunized with bovine type2 collagen in Freund's complete adjuvant at 10 mg/kg, po bid administered starting on day 22 post immunization measured on day 31 post immunization. The format is ADME, organism-based. The following applies: in vivo. An outline of the steps:
as §4

Series [20] is described as follows: Toxicity in DBA/1 OlaHsd mouse immunized with bovine type2 collagen in Freund's complete adjuvant assessed as body weight loss at 10 mg/kg, po bid administered starting on day 22 post immunization measured on day 26 post immunization. The format is organism-based. The following applies: in vivo. An outline of the steps:
as §3

Series [21] concerns Mus musculus. Kind of series: Time duration for free plasma concentration stays above invitro EC50 for human whole blood in DBA/1 OlaHsd mouse immunized with bovine type2 collagen in Freund's complete adjuvant at 10 mg/kg, po bid administered starting on day 22 post immunization measured on day 31 post immunization. It counts as ADME, organism-based. The following applies: in vivo. An outline of the steps:
as §4

For series [22], the species on record is Mus musculus. The experiment in a line: animal or person. The following applies: C57BL/6J.
The species entered for series [23] is Mus musculus. Kind of series: animal or person. The following applies: C57BL/6J. This is another data set of the same source.

Consider `CCNC(=O)Nc1ccc(-c2nc(N3CCOC[C@@H]3C)c3c(n2)C(C)(C)S(=O)(=O)C3)cc1`, for which the CLH result in series [1] is “<= 0.5 microL/min/g”. Besides, the figures for the fraction unbound in [2], in [3] and in series [4] were 0.31, 0.11 and 0.19, respectively. In addition, the clearance in series [5] worked out at 49 mL/min/kg; in series [6] it was 41 mL/min/kg. Further, the CL in series [7] came out at 45%. Also, the Vd in [8] came out at 3.1 L/kg. The Cmax is 710 nM in series [9], 430 nM in series [10] and 1700 nM in series [18]. In series [11], this molecule returned an MRT of 66 min. Besides, the AUC(0-inf) in series [12] was 0.76 µM·h; in [13], 1 µM·h. The bioavailability in series [14] amounted to 44%. Besides, the Tmax in [15] worked out at 30 min. In addition, the Activity is 59% in [16] and “Non-Toxic” in series [20]. The AUC in series [17] worked out at 14 µM·h. For the same molecule, the Time result in series [19] and in series [21] was “<= 8 hr” throughout. The values for the EC50 in series [22] and in series [23] were 55 nM and 220 nM, respectively.
